Arr AP2 block – inhibitors of human beta-arrestin and AP2 interaction. inhibition, % at 10 µM. FITC-arrestin peptide / GST-AP2 beads, flow cytometry; AP2 beta2 appendage carries R879A mutation. hit rate 0.31% among 340,000;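 active = inhibition above a set limit, near 3 SD of compounds lacking own fluorescence, cut at about 54% in these data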;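 note: plate controls were DMSO wells for no effect and 5 µM unlabelled arrestin peptide for full effect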
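System: GST-AP2 R879A glutathione beads; medium: PBS, Tween 20 0.05%, BSA 0.1%; reagent: fluorescein-tagged arrestin peptide at 50 nM final; schedule: pre-incubation 12 min, peptide binding 1 h, room temperature; detection: flow cytometry, FL1 (488/535 nm); read-out: inhibition as reduced fluorescein signal on beads, percent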
MEKK2 WT-MEK5 – raises or lowers MEK5 binding to wildtype human MEKK2 PB1 domain; bead flow cytometry, Alexa488-MEK5 binding to MEKK2 WT; actives lie on both sides; Q9Y2U5; hit rate 1.1% among 290,000; binding response (% of control), % at 10 µM; in the data active = binding response below about 67% or above about 130%
MEKK3 PB1 HTS – modulators (inhibitors or enhancers) of MEK5 binding to human MEKK3 PB1 domain; Q99759; bead-based flow cytometry, Alexa488-MEK5 binding to MEKK3; actives lie on both sides; 0 = blocked by unlabeled MEK5, 100 = vehicle; binding response (% of control), % at 10 µM; hit rate 1.4% among 290,000; AID 1529;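 active = binding response more than 3 SD above or below the average of its plate-row segment, actives on both sides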;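 note: Alexa488 bead fluorescence after subtracting the streptavidin-only scavenger bead signal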
Target sequence (Q99759 whole entry, looked up, the tested form may be a part): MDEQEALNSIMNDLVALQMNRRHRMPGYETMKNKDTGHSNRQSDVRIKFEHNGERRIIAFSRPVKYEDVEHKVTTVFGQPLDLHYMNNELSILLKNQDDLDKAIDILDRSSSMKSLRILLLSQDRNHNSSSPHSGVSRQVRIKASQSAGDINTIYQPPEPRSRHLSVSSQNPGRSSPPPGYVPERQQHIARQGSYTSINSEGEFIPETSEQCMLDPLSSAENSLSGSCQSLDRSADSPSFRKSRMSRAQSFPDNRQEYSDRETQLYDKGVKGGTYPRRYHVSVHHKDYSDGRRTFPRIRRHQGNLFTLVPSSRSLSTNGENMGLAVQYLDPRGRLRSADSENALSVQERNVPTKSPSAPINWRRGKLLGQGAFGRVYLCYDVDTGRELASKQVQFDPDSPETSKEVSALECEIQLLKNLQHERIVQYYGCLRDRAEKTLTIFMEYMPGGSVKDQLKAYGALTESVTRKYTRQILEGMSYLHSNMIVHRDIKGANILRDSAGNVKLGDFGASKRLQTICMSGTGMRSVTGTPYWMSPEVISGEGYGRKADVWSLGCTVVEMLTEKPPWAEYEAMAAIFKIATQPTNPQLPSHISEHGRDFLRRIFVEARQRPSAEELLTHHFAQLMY
MEKK2 mut-MEK5 – signal of MEK5 binding to mutant human MEKK2 PB1 domain | hit rate 0.35% among 290,000 | bead flow cytometry, Alexa488-MEK5 binding to MEKK2 mutant | percent response, % at 10 µM; in the data active = percent response above about 24%, passing the limit was not always enough
MEKK2wt confirm – raises or lowers MEK5 binding to wildtype human MEKK2, retest; shares compounds with MEKK3 PB1 HTS; bead flow cytometry, Alexa488-MEK5 binding to MEKK2 WT; actives lie on both sides; binding response (% of control), % at 10 µM; hit rate 2.4% among 5,900; AID 1892; in the data active = binding response below about 16% or above about 210%; inactive = in between
MEKK2mut confirm – signal of MEK5 binding to mutant human MEKK2, retest | percent response, % at 10 µM | AID 1893 | bead flow cytometry, Alexa488-MEK5 binding to MEKK2 mutant | shares compounds with MEKK3 PB1 HTS | hit rate 2% among 5,900; in the data active = percent response mostly above about 71%, no sharp cut-off; inactive = mostly below about 38%;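 note: higher means compound restores mutant binding toward wildtype level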
MEKK3-MEK5 inh – confirmation of inhibitors of MEK5 binding to human MEKK3; shares compounds with MEKK3 PB1 HTS; bead flow cytometry, Alexa488-MEK5 binding to MEKK3; stronger effect = lower value; binding response (% of control), % at 10 µM; hit rate 1.8% among 5,900; AID 1894;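 active = binding response below 72% of control, or above a set upper limit, though filed actives all read lower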;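 note: 100% = DMSO only wells and 0% = binding blocked by excess unlabeled MEK5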
Active calls of the source: *; / = no result shown; [ ] = remark or other dose. This is a sample that favours compounds with a hit; in the whole collection about 2.3% have one here.

SMILES | Arr AP2 block | MEKK2 WT-MEK5 | MEKK3 PB1 HTS | MEKK2 mut-MEK5 | MEKK2wt confirm | MEKK2mut confirm | MEKK3-MEK5 inh
O=C(NC(=S)NNC(=O)c1cnccn1)c1ccc(Cl)cc1 | 5.5 | -10.0*[inhibitor] | 2.0*[inhibitor] | -25.0 | 112.0 | 12.0 | 107.0
O=C(NCc1ccccn1)C(=O)Nc1ccccc1 | 4.7 | 95.0 | 99.0 | -7.0 | / | / | /
c1ccc(-c2nc3ccccc3[nH]2)cc1 | 0.1 | 108.0 | 103.0 | 8.0 | / | / | /
Cc1ccc(NC(=O)/C(=C/c2cccc([N+](=O)[O-])c2)NC(=O)C2CCCCC2)c(C)c1 | -1.9 | 2.0*[inhibitor] | 1.0*[inhibitor] | -21.0 | 107.0 | 3.0 | 103.0
CC(C)(CO)NCc1ccccc1OCC(=O)Nc1ccccc1 | 11.3 | / | / | / | / | / | /
O=C(Cc1ccc(-n2c(=O)[nH]c3ccsc3c2=O)cc1)NCc1cccnc1 | 8.4 | 109.0 | 139.0* | 1.0 | 103.0 | 0.0 | 101.0
COc1ccc(CSc2nc3ccccc3c(=O)[nH]2)cc1F | -6.5 | 9.0*[inhibitor] | 6.0*[inhibitor] | -23.0 | 100.0 | 0.0 | 104.0
CCCCNC(=O)Nc1nnc(-c2ccc(OCC)cc2)o1 | -1.6 | 100.0 | 103.0 | -2.0 | / | / | /
Cc1ccc(S(=O)(=O)c2cccc(S(=O)(=O)N3CCOCC3)c2)cc1S(=O)(=O)N1CCOCC1 | 0.7 | 2.0*[inhibitor] | 2.0*[inhibitor] | -15.0 | 97.0 | -8.0 | 95.0
O=C(NC1(C(F)(F)F)N=C(c2ccccc2)NC1=O)c1ccccc1 (stereo not given) | 40.7 | 98.0 | 99.0 | -1.0 | / | / | /
NC(=O)CSc1nnc(-c2ccccc2Br)n1-c1cccc(C(F)(F)F)c1 | -1.6 | 101.0 | 139.0* | -1.0 | 104.0 | -4.0 | 102.0
N=c1c2c(ncn1CCN1CCOCC1)Oc1ccc3ccccc3c1C2c1ccccc1 (stereo not given) | 1.2 | 141.0* | 106.0 | 15.0 | 124.0 | 4.0 | 101.0
C#CCOCCOCCOCCNc1nc(N2CCN(C(=O)[C@H]([C@@H](C)CC)n3cc([C@@H](N)CC(C)C)nn3)CC2)nc(N2CCN(C(=O)[C@H](Cc3cc4ccccc4[nH]3)n3cc([C@@H](N)CC(C)C)nn3)CC2)n1 | / | 151.0* | 108.0 | 52.0* | 252.0* | 169.0* | 116.0
COc1ccc(C)cc1NC(=O)CNC(c1ccccc1)c1ccc(C)cc1 (stereo not given) | -6.5 | 100.0 | 101.0 | -1.0 | / | / | /
Nc1cc2c(cc1N)-c1ccccc1C2 | 17.4 | / | / | / | / | / | /
CCc1cccc(CC)c1NC(=O)COC(=O)c1ccccc1-c1nc2ccccc2s1 | 7.4 | 72.0 | 48.0*[inhibitor] | -2.0 | 93.0 | -6.0 | 102.0
COc1nccnc1NS(=O)(=O)c1ccc(NC(=S)NC(=O)c2ccc(F)c(F)c2)cc1 | -3.6 | 106.0 | 154.0* | 1.0 | 98.0 | 1.0 | 97.0
O=S(=O)(c1ccccc1)N1N=C(c2ccc(O)cc2)CC1c1ccco1 (stereo not given) | -0.5 | 100.0 | 99.0 | 1.0 | / | / | /
CC1=NNC(=O)C1C(c1ccccc1)C1C(=O)NN=C1C (stereo not given) | / | 113.0 | 129.0* | 1.0 | 97.0 | -6.0 | 101.0
O=C(Cc1ccc2c(c1)OCCO2)Nc1cc(C(F)(F)F)ccc1N1CCOCC1 | -3.4 | / | / | / | / | / | /
O=C(Nc1ccc(S(=O)(=O)N2CCCC2)cc1)c1ccc(CN2CCOCC2)cc1 | -9.8 | / | / | / | / | / | /
Cc1[nH]c2ccccc2c1/C=N/NC(=S)NC(C)C | 15.9 | 18.0* | 98.0 | 144.0* | 105.0 | 4.0 | 96.0
CSc1cccc(NC(=O)/C=C/c2ccccc2)c1 | -0.6 | 107.0 | 100.0 | -3.0 | / | / | /
CCNc1c(NS(=O)(=O)c2ccc(OC)cc2)c(=O)oc2ccccc12 | -10.1 | 104.0 | 103.0 | 0.0 | / | / | /
O=C(NCC1CCCO1)C1CCCN1C(=O)Nc1ccc(Cl)c(Cl)c1 (stereo not given) | 13.1 | 5.0*[inhibitor] | 4.0*[inhibitor] | -46.0 | 101.0 | 4.0 | 100.0
CCS(=O)(=O)N1CCN(S(=O)(=O)c2ccc3ccccc3c2)CC1 | 7.6 | 107.0 | 107.0 | 3.0 | / | / | /
O=C(NC1(C(F)(F)F)N=C(c2ccccc2)NC1=O)c1ccccc1F (stereo not given) | -5.6 | 106.0 | 134.0* | 0.0 | 109.0 | 12.0 | 105.0

Screening results: PubChem BioAssay, NMMLSC
